The values below come from ChEMBL document CHEMBL1142621, “Galloylglucosides from berries of Pimenta dioica” (J Nat Prod, 2000).

Holding throughout (assay type): functional
Test [1] is described as follows: DPPH radical scavenging activity at 80 uM after 30 mins by spectrophotometric assay. The method in brief:
(§1)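 Compounds added to ethanolic DPPH radical solution (100 µM final). Mixtures were vortexed, then kept 30 min at 25 °C in a water bath in the dark. Remaining DPPH was read by absorbance at 517 nm. Scavenging = (A without compound − A with compound)/A without compound × 100. Means with SD from three independent experiments; column differences tested at p < 0.05.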

Test [2] is described as follows: DPPH radical scavenging activity at 40 uM after 30 mins by spectrophotometric assay. The method in brief: as §1
(Loss of DPPH colour is used to gauge radical scavenging.)

The nature of test [3]: DPPH radical scavenging activity at 20 uM after 30 mins by spectrophotometric assay. In a few lines: as §1
Test [4] is described as follows: DPPH radical scavenging activity at 10 uM after 30 mins by spectrophotometric assay. The method in brief:
as §1

The nature of test [5]: DPPH radical scavenging activity at 5 uM after 30 mins by spectrophotometric assay. In a few lines: as §1
Test [6] in a line: DPPH radical scavenging activity at 2.5 uM after 30 mins by spectrophotometric assay. In a few lines: as §1

As for `Cc1cc(C(C)(C)C)c(O)c(C(C)(C)C)c1`, the Activity in test [1] worked out at 68%; in test [2] it was 47.5%; in test [3] it was 28.6%; in test [4], 16.7%; in test [5], 11.8%; in test [6], 6.3%.
As to `C=CCc1cc(OC)c(O)c(O[C@@H]2O[C@H](COC(=O)c3cc(O)c(O)c(O)c3)[C@@H](O)[C@H](O)[C@H]2O)c1`, the Activity amounted to 95.8% in test [1]; 95.7% in test [2]; 91.2% in test [3]; 53.6% in test [4]; 26.8% in test [5]; 12.2% in test [6].
For the compound `O=C(O)c1cc(O)c(O)c(O)c1`, the Activity was found to be 95.7% in test [1]; 94.8% in test [2]; 86.8% in test [3]; 61.6% in test [4]; 34.9% in test [5]; 19% in test [6].
In the case of `COc1cc(CC(CO)O[C@@H]2O[C@H](COC(=O)c3cc(O)c(O)c(O)c3)[C@@H](O)[C@H](O)[C@H]2O)ccc1O` (mixture of isomers), the Activity in test [1] is 95.6%; in test [2], 95.3%; in test [3], 92.4%; in test [4], 56.9%; in test [5], 33.1%; in test [6], 17.7%.
Take `C=CCc1ccc(O[C@@H]2O[C@H](COC(=O)c3cc(O)c(O)c(O)c3)[C@@H](O)[C@H](O)[C@H]2O)c(OC)c1`: the Activity in test [1] was 95.7%; in test [2] it was 95.2%; in test [3] it was 95.2%; in test [4], 60.9%; in test [5] it was 31.7%; in test [6] it was 15%.
As to `CC1=CC[C@@H](C(C)(C)O[C@@H]2O[C@H](COC(=O)c3cc(O)c(O)c(O)c3)[C@@H](O)[C@H](O)[C@H]2O)CC1`, the Activity was found to be 95.4% in test [1]; 95.4% in test [2]; 88.9% in test [3]; 48.4% in test [4]; 26.2% in test [5]; 14.8% in test [6].
Consider `CC1=CC[C@H](C(C)(C)O[C@@H]2O[C@H](COC(=O)c3cc(O)c(O)c(O)c3)[C@@H](O)[C@H](O)[C@H]2O)CC1`, for which the Activity in test [1] amounted to 95.3%; in test [2], 95.3%; in test [3], 90.1%; in test [4] it was 46.2%; in test [5], 24.5%; in test [6], 12.9%.
Regarding `Cc1c(C)c2c(c(C)c1O)CC[C@@](C)(CCC[C@H](C)CCC[C@H](C)CCCC(C)C)O2`, the Activity was found to be 95.8% in test [1]; 95.7% in test [2]; 48.8% in test [3]; 23.4% in test [4]; 14% in test [5]; 8.3% in test [6].
